According to ChEMBL document CHEMBL1141579, “Synthesis, cytostatic, and antiviral activity of novel 6-[2-(dialkylamino)ethyl]-, 6-(2-alkoxyethyl)-, 6-[2-(alkylsulfanyl)ethyl]-, and 6-[2-(dialkylamino)vinyl]purine nucleosides” (Bioorg Med Chem, 2008):
pEC50, pIC50: −log10 of the molar value. Activity calls are given as the source filed them. No cut-off for these calls is given here.

Key:
[1] = test system: CCRF-CEM; assay: Cytostatic activity against human CCRF-CEM cells ATCC CCL 119 assessed as growth reduction after 72 hrs; assay type: functional, cell-based
How it was run: (§1)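 Cells grown in RPMI 1640 with foetal calf serum in 24-well plates. Counted in a haematological analyzer 72 h after drug addition. Inhibition expressed as IC50.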

[2] = Cytotoxicity against human MT4 cells after 5 days; assay type: cell-based
How it was run: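 MT-4 cells were seeded at 2 · 10^3 cells/well. Compounds were serially diluted in culture medium and cells were incubated for 5 days. Survival was measured by CellTiter Glo luminescence, in duplicate (N = 2).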

[3] = test system: Hepatitis C virus; assay: Antiviral activity against HCV 1b Con1 replicon in Huh7 cells; assay type: functional, organism-based, Hepatitis C virus subtype 1b; conditions: Huh-7
How it was run: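 Con-1/lucneo replicon cells seeded at 8 × 10^3 per well in medium without Geneticin. Compounds serially diluted in DMSO and added 1:200 (0.5% DMSO final). Incubated 3 days at 37 C. Cells lysed and luciferase activity read by luminometer. EC50 by non-linear regression, N = 2.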

[4] = Cytotoxicity against human Huh7 cells harboring con1 replicon after 3 days by MTT assay; assay type: cell-based, Huh-7
How it was run: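 Con-1 replicon-bearing Huh-7 cells were seeded at 8 · 10^3 cells per well in medium without Geneticin. Compound was serially diluted in 100% DMSO and added 1:200, giving 0.5% DMSO final. Cells were incubated at 37 C for 3 days. Toxicity was read at the end, in duplicate (N = 2).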

[5] = test system: L1210; assay: Cytostatic activity against mouse L1210 cells ATCC CCL219 assessed as growth reduction after 72 hrs; assay type: functional, cell-based; conditions: for pIC50: L1210, 72 h; how it was run: as §1
[6] = test system: HL-60; assay: Cytostatic activity against human HL60 cells ATCC CCL 240 assessed as growth reduction after 72 hrs; assay type: functional, cell-based; conditions: for pIC50: HL-60, 72 h; how it was run: as §1
[7] = test system: HL-60; assay: Cytostatic activity against human HL60 cells ATCC CCL 240 assessed as cell viability by XTT test; assay type: functional, cell-based
How it was run: (§2)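 Cell viability quantified by the XTT spectrophotometric assay. Inhibition expressed as IC50.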

[8] = test system: CCRF-CEM; assay: Cytostatic activity against human CCRF-CEM cells ATCC CCL 119 assessed as cell viability by XTT test; assay type: functional, cell-based; how it was run: as §2
[9] = test system: HL-60; assay: Cell cycle arrest in human HL60 cells assessed as accumulation in S phase at 4.5 uM relative to control; assay type: functional
How it was run: (§3)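 HL-60 cells treated at the stated concentration, then fixed in ethanol. Stained with propidium iodide in buffer containing RNase A and analysed by flow cytometry. Result given as the ratio of the treated to the control cell fraction in each phase (G1, S, G2/M).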

[10] = test system: HL-60; assay: Cell cycle arrest in human HL60 cells assessed as accumulation in G1 phase at 18 uM relative to control; assay type: functional; how it was run: as §3
[11] = test system: HL-60; assay: Cell cycle arrest in human HL60 cells assessed as accumulation in G1 phase at 4.5 uM relative to control; assay type: functional; how it was run: as §3
[12] = test system: HL-60; assay: Cell cycle arrest in human HL60 cells assessed as accumulation in G2/M phase at 4.5 uM relative to control; assay type: functional; how it was run: as §3
[13] = test system: HL-60; assay: Cell cycle arrest in human HL60 cells assessed as accumulation in G2/M phase at 18 uM relative to control; assay type: functional; how it was run: as §3
[14] = test system: HL-60; assay: Cell cycle arrest in human HL60 cells assessed as accumulation in S phase at 18 uM relative to control; assay type: functional; how it was run: as §3

OC[C@H]1O[C@@H](n2cnc3c(CCN4CCOCC4)ncnc32)C[C@@H]1O
Activity [1]: inactive | CC50 at 120 h [2]: 13 µM | pEC50 [3]: 4.60 | CC50 at 72 h [4]: > 100 µM | Activity [5]: inactive | Activity [6]: inactive

CN(C)CCc1ncnc2c1ncn2[C@H]1C[C@H](O)[C@@H](CO)O1
Activity [1]: inactive | pEC50 [3]: 3.94 | CC50 at 72 h [4]: > 250 µM | Activity [5]: inactive | Activity [6]: inactive

OC[C@H]1O[C@@H](n2cnc3c(/C=C/N4CCCCC4)ncnc32)[C@H](O)[C@@H]1O
pIC50 [1]: 5.68 | CC50 at 120 h [2]: 6 µM | pEC50 [3]: 6.00 | pIC50 [7]: 6.36 | CC50 at 72 h [4]: 26 µM | pIC50 [8]: 6.49 | pIC50 [5]: 5.81 | pIC50 [6]: 5.64

OC[C@H]1O[C@@H](n2cnc3c(/C=C/N4CCOCC4)ncnc32)[C@H](O)[C@@H]1O
pIC50 [1]: 5.62 | pEC50 [3]: 5.30 | pIC50 [7]: 6.51 | CC50 at 72 h [4]: 23 µM | pIC50 [8]: 6.39 | pIC50 [5]: 5.64 | pIC50 [6]: 5.35

COC(=O)CSCCc1ncnc2c1ncn2[C@@H]1O[C@H](CO)[C@@H](O)[C@H]1O
Activity [1]: inactive | CC50 at 120 h [2]: > 100 µM | pEC50 [3]: 4.27 | CC50 at 72 h [4]: > 100 µM | Activity [5]: inactive | Activity [6]: inactive

COCCc1ncnc2c1ncn2[C@@H]1O[C@H](CO)[C@@H](O)[C@H]1O
Activity [1]: inactive | CC50 at 120 h [2]: 13 µM | pEC50 [3]: 4.40 | CC50 at 72 h [4]: > 100 µM | Activity [5]: inactive | Activity [6]: inactive

OC[C@H]1O[C@@H](n2cnc3c(CCSCc4ccccc4)ncnc32)[C@H](O)[C@@H]1O
Activity [1]: inactive | pEC50 [3]: < 4.00 | CC50 at 72 h [4]: > 100 µM | Activity [5]: inactive | Activity [6]: inactive

CN(/C=C/c1ncnc2c1ncn2[C@@H]1O[C@H](CO)[C@@H](O)[C@H]1O)Cc1ccccc1
pIC50 [1]: 5.64 | pEC50 [3]: 6.47 | pIC50 [7]: 6.24 | CC50 at 72 h [4]: 1 µM | pIC50 [8]: 6.11 | pIC50 [5]: 5.68 | pIC50 [6]: 5.44

OC[C@H]1O[C@@H](n2cnc3c(CCSc4nc5ccccc5s4)ncnc32)[C@H](O)[C@@H]1O
Activity [1]: inactive | pEC50 [3]: < 4.00 | CC50 at 72 h [4]: > 100 µM | Activity [5]: inactive | Activity [6]: inactive

OC[C@H]1O[C@@H](n2cnc3c(/C=C/N4CCCCC4)ncnc32)C[C@@H]1O
Activity [1]: inactive | pEC50 [3]: 4.28 | CC50 at 72 h [4]: > 100 µM | Activity [5]: inactive | Activity [6]: inactive

OC[C@H]1O[C@@H](n2cnc3c(CCN4CCOCC4)ncnc32)[C@H](O)[C@@H]1O
Activity [1]: inactive | pEC50 [3]: 5.22 | CC50 at 72 h [4]: 31 µM | Activity [5]: inactive | Activity [6]: inactive

CCCCN(/C=C/c1ncnc2c1ncn2[C@@H]1O[C@H](CO)[C@@H](O)[C@H]1O)CCCC
pIC50 [1]: 5.60 | pEC50 [3]: 6.00 | pIC50 [7]: 6.08 | CC50 at 72 h [4]: 2 µM | pIC50 [8]: 6.08 | pIC50 [5]: 5.70 | pIC50 [6]: 5.14

CSCCc1ncnc2c1ncn2[C@@H]1O[C@H](CO)[C@@H](O)[C@H]1O
Activity [1]: inactive | pEC50 [3]: < 4.00 | CC50 at 72 h [4]: > 100 µM | Activity [5]: inactive | Activity [6]: inactive

OC[C@H]1O[C@@H](n2cnc3c(CC4SCCS4)ncnc32)[C@H](O)[C@@H]1O
Activity [1]: inactive | pEC50 [3]: < 4.00 | CC50 at 72 h [4]: > 100 µM | Activity [5]: inactive | Activity [6]: inactive

O=c1[nH]c(=O)n([C@H]2C[C@H](O)[C@@H](CO)O2)cc1F [FLOXURIDINE]
pIC50 [1]: 7.77 | pIC50 [5]: 7.92 | pIC50 [6]: 7.92

CCCCN(/C=C/c1ncnc2c1ncn2[C@H]1C[C@H](O)[C@@H](CO)O1)CCCC
Activity [1]: inactive | pEC50 [3]: 4.07 | CC50 at 72 h [4]: > 100 µM | Activity [5]: inactive | Activity [6]: inactive

C[C@@]1(O)[C@H](O)[C@@H](CO)O[C@H]1n1cnc2c(N)ncnc21
pEC50 [3]: 6.64 | CC50 at 72 h [4]: > 100 µM

CCN(/C=C/c1ncnc2c1ncn2[C@@H]1O[C@H](CO)[C@@H](O)[C@H]1O)CC
pIC50 [1]: 6.00 | pEC50 [3]: 5.40 | pIC50 [7]: 6.09 | CC50 at 72 h [4]: 8 µM | pIC50 [8]: 6.17 | pIC50 [5]: 5.66 | pIC50 [6]: 5.64

CCN(CC)CCc1ncnc2c1ncn2[C@@H]1O[C@H](CO)[C@@H](O)[C@H]1O
pIC50 [1]: 5.90 | Activity [9]: 1.08 | Activity [10]: 1.38 | pEC50 [3]: 5.17 | pIC50 [7]: 4.76 | Activity [11]: 0.99 | CC50 at 72 h [4]: 45 µM | Activity [12]: 0.8 | Activity [13]: 0.65 | pIC50 [8]: 6.10 | pIC50 [5]: 5.28 | Activity [14]: 0.78 | pIC50 [6]: 5.17

CN(C)CCc1ncnc2c1ncn2[C@@H]1O[C@H](CO)[C@@H](O)[C@H]1O
Activity [1]: inactive | pEC50 [3]: 5.15 | CC50 at 72 h [4]: 20 µM | Activity [5]: inactive | Activity [6]: inactive

CN(C)/C=C/c1ncnc2c1ncn2[C@@H]1O[C@H](CO)[C@@H](O)[C@H]1O
pIC50 [1]: 5.90 | pEC50 [3]: 5.40 | pIC50 [7]: 6.21 | CC50 at 72 h [4]: 5 µM | pIC50 [8]: 6.10 | pIC50 [5]: 5.66 | pIC50 [6]: 5.48

OC[C@H]1O[C@@H](n2cnc3c(CCN4CCCCC4)ncnc32)[C@H](O)[C@@H]1O
Activity [1]: inactive | pEC50 [3]: 4.43 | CC50 at 72 h [4]: > 250 µM | Activity [5]: inactive | Activity [6]: inactive

CN(CCc1ncnc2c1ncn2[C@@H]1O[C@H](CO)[C@@H](O)[C@H]1O)Cc1ccccc1
pIC50 [1]: 5.24 | Activity [9]: 0.95 | pEC50 [3]: 4.96 | pIC50 [7]: 4.75 | Activity [11]: 1.08 | CC50 at 72 h [4]: 132 µM | Activity [12]: 0.94 | pIC50 [8]: 5.23 | pIC50 [5]: 5.10 | pIC50 [6]: 4.95
